Test results as given in ChEMBL document CHEMBL4706487, “Antitumor agents 7. Synthesis, antiproliferative activity and molecular modeling of new l-lysine-conjugated pyridophenoxazinones as potent DNA-binding ligands and topoisomerase IIα inhibitors” (Eur J Med Chem, 2020).
pIC50: −log10 of the molar value. Activity calls are given as the source filed them. The rule behind the calls is not given here.

How the values were obtained:
CCRF-CEM = test: Antiproliferative activity against human CCRF-CEM cells assessed as cell viability measured after 4 days by MTT assay; assay type: functional, cell-based; conditions: 96 h
Outline: (§1)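 Leukemia/lymphoma cells (RPMI 1640, 10% FCS) resuspended at 1 × 10⁵ cells/mL with serial drug dilutions and read by MTT after 96 h at 37 °C. Solid-tumor cells (own media, 10% FCS) were seeded at 5 × 10⁴ cells/mL, allowed 16 h to adhere, then dosed and read by MTT 4 days later. IC50 was derived by linear regression of growth as % of untreated controls.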

CCRF-SB = test: Antiproliferative activity against human CCRF-SB cells assessed as cell viability measured after 4 days by MTT assay; assay type: functional, cell-based; conditions: 96 h; outline: as §1
MT4 = test: Antiproliferative activity against human MT-4 cells assessed as cell viability measured after 4 days by MTT assay; assay type: functional, cell-based; conditions: MT4, 96 h; outline: as §1
HT-29 = test: Antiproliferative activity against human HT-29 cells assessed as cell viability measured after 4 days by MTT assay; assay type: functional, cell-based; conditions: HT-29, 96 h; outline: as §1
MCF7 [1] = test: Antiproliferative activity against human MCF7 cells assessed as cell viability measured after 4 days by MTT assay; assay type: functional, cell-based; conditions: MCF7, 96 h; outline: as §1
HeLa = test: Antiproliferative activity against human HeLa cells assessed as cell viability measured after 4 days by MTT assay; assay type: functional, cell-based; conditions: 96 h
Outline: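 Solid-tumor cells (own media, 10% FCS) were seeded at 5 × 10⁴ cells/mL, allowed 16 h to adhere, then dosed and read by MTT 4 days later. IC50 was derived by linear regression of growth as % of untreated controls.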

ACHN = test: Antiproliferative activity against human ACHN cells assessed as cell viability measured after 4 days by MTT assay; assay type: functional, cell-based; conditions: 96 h; outline: as §1
SK-MEL-28 = test: Antiproliferative activity against human SKMEL-28 cells assessed as cell viability measured after 4 days by MTT assay; assay type: functional, cell-based; conditions: SK-MEL-28, 96 h; outline: as §1
G-361 = test: Antiproliferative activity against human G-361 cells assessed as cell viability measured after 4 days by MTT assay; assay type: functional, cell-based; conditions: G-361, 96 h; outline: as §1
Calf thymus DNA [2] = test: Binding affinity to calf thymus DNA assessed as lamda max by UV-vis spectroscopy; assay type: nucleic-acid assay; conditions: Bos taurus
Outline: (§2)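 ctDNA held at 0.2 mM in phosphate buffer pH 7 and titrated with drug from […]. UV-vis spectra recorded in a 1 cm quartz cuvette. Binding constant was taken by the mole-ratio method from optical density changes at 260 nm, using a double reciprocal plot.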

Calf thymus DNA [3] = test: Binding affinity to calf thymus DNA assessed as isosbestic point by UV-vis spectroscopy; assay type: nucleic-acid assay; conditions: Bos taurus; outline: as §2
Calf thymus DNA [4] = test: Binding affinity to calf thymus DNA assessed as red shift by UV-vis spectroscopy; assay type: nucleic-acid assay; parameters: unit not given here; conditions: Bos taurus; outline: as §2
Calf thymus DNA [5] = test: Binding affinity to calf thymus DNA assessed as hypochromism by UV-vis spectroscopy; conditions: Bos taurus
MCF7 [6] = test: Induction of DNA damage in human MCF7 cells assessed as increase in gammaH2AX foci at 5 to 10 uM measured after 0.5 to 3 hrs by Western blot analysis; assay type: functional, cell-based; conditions: dose 5-10 µM, time 0.5-3 hrs
Outline: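 MCF-7 cells were treated for 0.5, 1 and 3 h, washed with ice-cold PBS and lysed in RIPA buffer containing PMSF and protease inhibitors. Lysates run on SDS-PAGE, blotted to PVDF and probed for H2AX, with β-actin as loading control. Detection by HRP secondary antibody and enhanced chemiluminescence.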

DNA [7] = test: Binding affinity at Escherichia coli pBR322 DNA assessed as unwinding of supercoiled DNA at 10 uM incubated for 10 mins in presence of human topoisomerase 1 by agarose gel based electrophoresis; assay type: nucleic-acid assay
Outline: (§3)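 Intercalation assay with relaxed pBR322 (300 ng) and 2 units human Topo I in 50 mM Tris-HCl pH 7.5, 2.5 mM MgCl₂, 0.5 mM DTT and 50 µg/mL BSA, run 10 min at 37 °C. Stopped by phenol/chloroform/isoamyl alcohol extraction. Products run on 1.2% agarose in TAE, 2 V/cm for 15 h, then EtBr-stained. EtBr served as control; three independent experiments.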

DNA [8] = test: Binding affinity at Escherichia coli pBR322 DNA assessed as unwinding of supercoiled DNA at 0.1 uM incubated for 10 mins in presence of human topoisomerase 1 by agarose gel based electrophoresis; assay type: nucleic-acid assay; outline: as §3
[9] = molecular target: DNA topoisomerase 2-alpha (Homo sapiens) (UniProt P11388); test: Inhibition of human topoisomerase 2alpha mediated pBR322 DNA relaxation at 0.7 uM by agarose gel electrophoresis relative to control
Sequence of DNA topoisomerase 2-alpha (Homo sapiens) (P11388 whole entry): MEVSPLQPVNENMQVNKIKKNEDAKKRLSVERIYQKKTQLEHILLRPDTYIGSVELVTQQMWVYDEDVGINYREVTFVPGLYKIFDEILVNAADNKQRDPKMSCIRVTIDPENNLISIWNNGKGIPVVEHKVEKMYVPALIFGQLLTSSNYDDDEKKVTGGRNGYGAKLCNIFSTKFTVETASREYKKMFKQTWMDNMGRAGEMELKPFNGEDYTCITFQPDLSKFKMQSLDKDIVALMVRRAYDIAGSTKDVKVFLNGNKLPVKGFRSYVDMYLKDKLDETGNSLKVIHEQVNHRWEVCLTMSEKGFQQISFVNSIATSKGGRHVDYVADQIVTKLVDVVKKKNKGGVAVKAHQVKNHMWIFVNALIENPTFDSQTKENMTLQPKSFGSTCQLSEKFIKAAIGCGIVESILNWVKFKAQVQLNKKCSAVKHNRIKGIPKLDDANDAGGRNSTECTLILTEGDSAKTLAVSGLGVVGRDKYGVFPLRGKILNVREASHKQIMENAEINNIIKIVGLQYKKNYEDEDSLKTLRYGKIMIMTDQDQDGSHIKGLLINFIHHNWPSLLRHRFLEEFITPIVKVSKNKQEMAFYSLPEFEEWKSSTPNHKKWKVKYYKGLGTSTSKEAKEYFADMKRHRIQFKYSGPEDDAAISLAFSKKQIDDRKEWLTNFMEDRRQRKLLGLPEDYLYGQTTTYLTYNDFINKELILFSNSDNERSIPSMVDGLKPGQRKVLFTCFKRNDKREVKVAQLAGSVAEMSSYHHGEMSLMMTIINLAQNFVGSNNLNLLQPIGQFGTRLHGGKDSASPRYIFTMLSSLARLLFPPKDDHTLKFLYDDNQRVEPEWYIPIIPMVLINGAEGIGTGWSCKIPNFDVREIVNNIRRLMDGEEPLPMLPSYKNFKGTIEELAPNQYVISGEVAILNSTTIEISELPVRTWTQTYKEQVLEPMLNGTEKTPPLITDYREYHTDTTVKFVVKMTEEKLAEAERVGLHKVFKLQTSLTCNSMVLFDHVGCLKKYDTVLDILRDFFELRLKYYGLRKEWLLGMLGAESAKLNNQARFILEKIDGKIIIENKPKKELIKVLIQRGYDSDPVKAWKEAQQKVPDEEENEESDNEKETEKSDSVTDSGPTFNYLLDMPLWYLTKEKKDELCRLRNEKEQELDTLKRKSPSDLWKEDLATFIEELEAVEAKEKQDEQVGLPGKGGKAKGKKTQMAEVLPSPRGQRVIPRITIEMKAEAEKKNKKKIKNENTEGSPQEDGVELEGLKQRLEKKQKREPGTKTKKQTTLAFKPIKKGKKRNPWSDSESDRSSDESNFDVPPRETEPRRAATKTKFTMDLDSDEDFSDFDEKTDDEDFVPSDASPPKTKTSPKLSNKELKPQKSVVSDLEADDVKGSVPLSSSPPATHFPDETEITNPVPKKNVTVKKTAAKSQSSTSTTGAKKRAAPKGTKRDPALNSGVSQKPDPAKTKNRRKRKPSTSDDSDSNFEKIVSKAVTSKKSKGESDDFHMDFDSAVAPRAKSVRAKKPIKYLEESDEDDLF

[10] = molecular target: DNA topoisomerase 2-alpha (Homo sapiens) (UniProt P11388); test: Inhibition of human topoisomerase 2alpha mediated pBR322 DNA relaxation at 1.5 uM by agarose gel electrophoresis relative to control
[11] = molecular target: DNA topoisomerase 2-alpha (Homo sapiens) (UniProt P11388); test: Poison activity at human topo2alpha assessed as induction of accumulation of topo-2/DNA cleavage complex formation at 1 to 5 uM using […] plasmid incubated for 10 mins by agarose gel electrophoresis; conditions: dose 1-5 µM
Outline: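 Supercoiled pBR322 incubated with purified Topo IIα and drug for 10 min at 30 °C. Stopped with 0.35% SDS plus 0.3 mg/mL proteinase K (final), then 1 h at 56 °C. Products run on 1.2% agarose gels containing EtBr. Linear DNA quantified by gel densitometry; averages of three independent experiments.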

[12] = molecular target: DNA topoisomerase 2-beta (Homo sapiens) (UniProt Q02880); test: Poison activity at topo2beta (unknown origin) assessed as induction of accumulation of topo-2/DNA cleavage complex formation by agarose gel electrophoresis
Sequence of DNA topoisomerase 2-beta (Homo sapiens) (Q02880 whole entry): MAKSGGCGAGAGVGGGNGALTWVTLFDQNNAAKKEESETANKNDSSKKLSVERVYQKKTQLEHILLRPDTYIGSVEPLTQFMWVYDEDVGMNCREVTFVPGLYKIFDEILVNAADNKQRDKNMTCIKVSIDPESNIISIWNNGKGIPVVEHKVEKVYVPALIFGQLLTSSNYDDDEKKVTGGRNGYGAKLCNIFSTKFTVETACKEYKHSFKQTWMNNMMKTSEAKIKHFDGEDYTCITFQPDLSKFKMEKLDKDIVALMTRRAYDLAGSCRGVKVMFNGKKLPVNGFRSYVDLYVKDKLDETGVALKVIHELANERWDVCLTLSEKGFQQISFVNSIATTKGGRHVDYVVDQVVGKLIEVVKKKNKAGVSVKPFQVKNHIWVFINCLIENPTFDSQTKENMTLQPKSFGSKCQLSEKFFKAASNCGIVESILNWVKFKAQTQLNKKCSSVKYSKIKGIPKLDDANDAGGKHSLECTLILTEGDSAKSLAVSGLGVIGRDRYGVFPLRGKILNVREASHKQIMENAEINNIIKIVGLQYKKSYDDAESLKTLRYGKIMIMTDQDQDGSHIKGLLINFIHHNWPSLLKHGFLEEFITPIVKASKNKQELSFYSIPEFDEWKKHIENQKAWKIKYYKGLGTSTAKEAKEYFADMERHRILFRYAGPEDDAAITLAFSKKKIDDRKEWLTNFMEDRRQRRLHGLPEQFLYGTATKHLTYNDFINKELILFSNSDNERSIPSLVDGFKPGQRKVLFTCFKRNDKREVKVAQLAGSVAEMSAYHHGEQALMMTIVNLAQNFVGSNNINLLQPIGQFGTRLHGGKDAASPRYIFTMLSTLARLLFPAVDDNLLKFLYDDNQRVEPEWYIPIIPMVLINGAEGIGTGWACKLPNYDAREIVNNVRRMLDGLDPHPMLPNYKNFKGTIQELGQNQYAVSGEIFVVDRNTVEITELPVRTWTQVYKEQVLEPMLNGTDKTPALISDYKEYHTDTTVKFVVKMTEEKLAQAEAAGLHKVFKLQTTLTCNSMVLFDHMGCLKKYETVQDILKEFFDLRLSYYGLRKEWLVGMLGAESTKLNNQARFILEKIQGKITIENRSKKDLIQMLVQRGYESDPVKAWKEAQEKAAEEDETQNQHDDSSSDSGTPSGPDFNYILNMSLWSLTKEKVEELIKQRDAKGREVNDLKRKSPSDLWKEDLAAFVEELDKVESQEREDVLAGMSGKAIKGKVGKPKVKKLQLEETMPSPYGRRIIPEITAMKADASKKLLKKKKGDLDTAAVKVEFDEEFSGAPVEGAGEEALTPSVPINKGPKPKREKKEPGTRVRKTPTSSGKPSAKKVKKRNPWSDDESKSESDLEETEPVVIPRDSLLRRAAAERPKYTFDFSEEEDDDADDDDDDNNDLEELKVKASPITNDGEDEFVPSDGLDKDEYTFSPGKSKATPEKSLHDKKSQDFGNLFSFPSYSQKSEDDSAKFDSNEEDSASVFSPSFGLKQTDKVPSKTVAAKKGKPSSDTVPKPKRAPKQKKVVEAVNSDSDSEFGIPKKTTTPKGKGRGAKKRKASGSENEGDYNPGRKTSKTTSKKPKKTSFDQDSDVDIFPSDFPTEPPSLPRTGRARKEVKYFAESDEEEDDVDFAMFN

MCF7 [13] = test: Induction of DNA damage in human MCF7 cells assessed as increase tail length at 1 to 10 uM after 24 hrs by comet assay; assay type: functional, cell-based; conditions: dose 1-10 µM
Outline: (§4)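 About 1 × 10⁵ MCF-7 cells seeded; after 24 h, drug added for 24 h, with 10 µM VP-16 as positive control. Alkaline comet assay: lysis 1 h at 4 °C at pH 10, unwinding at pH 13, then electrophoresis at 30 V for 15 min. Slides neutralized, PI-stained and imaged by fluorescence microscopy at 10×. Tail lengths were taken from randomly selected cells.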

MCF7 [14] = test: Induction of DNA damage in human MCF7 cells assessed as increase tail length at 10 uM after 24 hrs by comet assay (reference value: 8%); assay type: functional; outline: as §4
MCF7 [15] = test: Induction of cell cycle arrest in human MCF7 cells assessed as accumulation of cells at G0/G1 phase at 0.1 uM after 12 hrs by flow cytometry (reference value: 51.7%); assay type: functional
Outline: (§5)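 MCF-7 cells exposed continuously to vehicle or 0.1 µM drug for 12, 24 and 48 h. Cell cycle distribution was assessed by flow cytometry.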

MCF7 [16] = test: Induction of cell cycle arrest in human MCF7 cells assessed as accumulation of cells at S phase at 0.1 uM after 12 hrs by flow cytometry (reference value: 31.3%); assay type: functional; outline: as §5
MCF7 [17] = test: Induction of cell cycle arrest in human MCF7 cells assessed as accumulation of cells at G2/M phase at 0.1 uM after 12 hrs by flow cytometry (reference value: 17%); assay type: functional; outline: as §5
MCF7 [18] = test: Induction of cell cycle arrest in human MCF7 cells assessed as accumulation of cells at G0/G1 phase at 0.1 uM after 24 hrs by flow cytometry (reference value: 51.7%); assay type: functional; outline: as §5
MCF7 [19] = test: Induction of cell cycle arrest in human MCF7 cells assessed as accumulation of cells at S phase at 0.1 uM after 24 hrs by flow cytometry (reference value: 31.3%); assay type: functional; outline: as §5
MCF7 [20] = test: Induction of cell cycle arrest in human MCF7 cells assessed as accumulation of cells at G2/M phase at 0.1 uM after 24 hrs by flow cytometry (reference value: 17%); assay type: functional; outline: as §5
MCF7 [21] = test: Induction of cell cycle arrest in human MCF7 cells assessed as accumulation of cells at G0/G1 phase at 0.1 uM after 48 hrs by flow cytometry (reference value: 51.7%); assay type: functional; outline: as §5
MCF7 [22] = test: Induction of cell cycle arrest in human MCF7 cells assessed as accumulation of cells at S phase at 0.1 uM after 48 hrs by flow cytometry (reference value: 31.3%); assay type: functional; outline: as §5
MCF7 [23] = test: Induction of cell cycle arrest in human MCF7 cells assessed as accumulation of cells at G2/M phase at 0.1 uM after 48 hrs by flow cytometry (reference value: 17%); assay type: functional; outline: as §5

| pIC50 (CCRF-CEM) | pIC50 (CCRF-SB) | pIC50 (HT-29) | pIC50 (MCF7 [1]) | pIC50 (HeLa) | pIC50 (ACHN) | pIC50 (SK-MEL-28) | Activity (Calf thymus DNA [2]) | Activity (Calf thymus DNA [3]) | Activity (Calf thymus DNA [4]) | Activity (Calf thymus DNA [5]) | Activity (DNA [7]) | Structure (SMILES) | pIC50 (MT4) | pIC50 (G-361) | also measured |
| --- | --- | --- | --- | --- | --- | --- | --- | --- | --- | --- | --- | --- | --- | --- | --- |
| 8.52 | 8.30 | 8.40 | 8.52 | 8.30 | 8.30 | 8.70 | 443 | 340 nm | 448 | 58% | Active | N[C@@H](CCCCNC(=O)c1ccc2nc3c4cccnc4c(=O)cc-3oc2c1)C(=O)O | 8.22 | 8.22 | Activity (MCF7 [6]): Active; Activity (DNA [8]): Active; inhibition [9]: 50%; inhibition [10]: 100%; Activity [11]: Active; Activity [12]: inactive; Activity (MCF7 [13]): Active; Activity (MCF7 [14]): 50%; Activity (MCF7 [15]): 51.71%; Activity (MCF7 [16]): 30.5%; Activity (MCF7 [17]): 17.8%; Activity (MCF7 [18]): 48%; Activity (MCF7 [19]): 26%; Activity (MCF7 [20]): 26%; Activity (MCF7 [21]): 42.5%; Activity (MCF7 [22]): 8.73%; Activity (MCF7 [23]): 48.77% |
| – | – | – | 6.64 | – | – | – | – | – | – | – | – | O=c1cc2oc3ccccc3nc-2c2cccnc12 | – | – | – |
| 7.00 | 6.92 | 7.10 | 7.00 | 7.10 | 7.00 | 6.92 | 437 | 343 nm | 440 | 30% | Active | NCCCC[C@H](NC(=O)c1ccc2oc3cc(=O)c4ncccc4c-3nc2c1)C(=O)O | 7.05 | 7.22 | – |

More lines, now with the values behind:

| Structure (SMILES) | pIC50 (CCRF-CEM) | pIC50 (CCRF-SB) | pIC50 (HT-29) | pIC50 (MCF7 [1]) | pIC50 (HeLa) | pIC50 (ACHN) | pIC50 (SK-MEL-28) | Activity (Calf thymus DNA [2]) | Activity (Calf thymus DNA [3]) | Activity (Calf thymus DNA [4]) | Activity (Calf thymus DNA [5]) | Activity (DNA [7]) | pIC50 (MT4) | pIC50 (G-361) | also measured |
| --- | --- | --- | --- | --- | --- | --- | --- | --- | --- | --- | --- | --- | --- | --- | --- |
| N[C@@H](CCCCNC(=O)c1ccc2oc3cc(=O)c4cccnc4c-3nc2c1)C(=O)O | 6.82 | 7.00 | 6.92 | 6.92 | 6.82 | 7.00 | 7.00 | 441 | 275 nm | 446 | 17% | – | 6.82 | 7.52 | – |
| NCCCC[C@H](NC(=O)c1ccc2nc3c4ncccc4c(=O)cc-3oc2c1)C(=O)O | 7.77 | 7.10 | 7.00 | 7.30 | 7.30 | 7.22 | 7.22 | 451 | 297 nm | 455 | 26% | – | 6.70 | 7.30 | – |
| O=c1cc2oc3ccccc3nc-2c2ncccc12 | 7.05 | 6.82 | 6.42 | 6.43 | 6.82 | 6.64 | 6.40 | – | – | – | – | – | 6.74 | 6.35 | – |
| N[C@@H](CCCCNC(=O)c1ccc2oc3cc(=O)c4ncccc4c-3nc2c1)C(=O)O | 7.40 | 7.10 | 7.70 | 7.22 | 7.30 | 7.30 | 7.40 | 436 | 310 nm | 440 | 39% | Active | 7.05 | 7.70 | – |
